# Legend:
# [1] = Thymidine kinase activity was measured by nonradiochemical assay method - TdR (percentage of the control rate measured in the presence of 5 µM TdR)
# [2] = Thymidine kinase activity was measured by nonradiochemical assay method + TdR (percentage of the control rate measured in the presence of 5 uM Tdr)
# How it was run: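 Conditions match the radiochemical assay, but with 5 µM unlabeled TdR: 10 min at 37 °C, stopped by 20-fold dilution in ice-cold water. Nucleotides separated from nucleosides, freeze-dried, dephosphorylated overnight with alkaline phosphatase, then quantified as nucleosides by C18 HPLC (A254/A280). Expressed as % of the control rate with 5 µM TdR, mean of ≥2 experiments.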
# [3] = Thymidine kinase activity was measured by radio chemical assay method
# How it was run: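 Same L1210 ammonium sulfate enzyme fraction and mix: 5 µM [3H]TdR, 2 mM ATP, 1 mM MgCl2, 10% Me2SO, 45 mM Tris-HCl pH 7.8, 37 °C. Stopped by boiling. [3H]TMP bound to PEI-cellulose squares and counted. Run in parallel with the HPLC assay. Activity given as % of the control rate, mean of at least two experiments.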
# L1210 [4] = assay: The compound was tested for inhibition of thymidine kinase using […] at concentration 50 uM in L1210 cells; type: cell-based
# How it was run: (§1)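 Enzyme: L1210 ascites cell sonicate (50 mM Tris-HCl pH 7.8, 150 mM KCl), 100000g supernatant precipitated at 30% ammonium sulfate saturation. Reaction mix: 5 µM [3H]TdR, 2 mM ATP, 1 mM MgCl2, 10% Me2SO, 45 mM Tris pH 7.8, compound added in Me2SO. Run 10 min at 37 °C, stopped by boiling. [3H]TMP captured on PEI-cellulose, eluted with HCl, counted. % inhibition given as mean ± SE of n determinations.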
# L1210 [5] = assay: The compound was tested for inhibition of thymidine kinase using […] at concentration 125 uM in L1210 cells; type: cell-based
# How it was run: as §1
# L1210 [6] = assay: The compound was tested for inhibition of thymidine kinase using […] at concentration 200 uM in L1210 cells; type: cell-based
# How it was run: as §1
# L1210 [7] = assay: The compound was tested for inhibition of thymidine kinase using […] at concentration 250 uM in L1210 cells; type: cell-based
# How it was run: as §1
Compound,Activity [1],Activity [2],Activity [3],inhibition (L1210 [4]),inhibition (L1210 [5]),inhibition (L1210 [6]),inhibition (L1210 [7])
Cc1cn([C@H]2C[C@H](O)[C@@H](CN)O2)c(=O)[nH]c1=O,0,27,26,76%,,,
Cc1cn(C2CC(O)C(CNC(=O)COc3ccc(OCc4ccc([N+](=O)[O-])cc4)cc3)O2)c(=O)[nH]c1=O (stereo not given),,,,,1%,,
Cc1cn([C@H]2C[C@H](O)[C@@H](COCCOc3ccc(OCc4ccccc4)cc3)O2)c(=O)[nH]c1=O,,,,,,14%,
Cc1cn([C@H]2C[C@H](O)[C@@H](COC(=O)COc3ccc(OCc4ccc([N+](=O)[O-])cc4)cc3)O2)c(=O)[nH]c1=O,110,144,62,,,35%,
Cc1cn(C2CC(O)C(CNC(=O)COc3ccc(OCc4ccccc4)cc3)O2)c(=O)[nH]c1=O (stereo not given),,,,,0%,,
Cc1cn([C@H]2C[C@H](O)[C@@H](COC(=O)COc3ccc(OCc4ccccc4)cc3)O2)c(=O)[nH]c1=O,118,152,65,,,,33%
